From ChEMBL document CHEMBL3596136, “Design, synthesis and biological evaluation of paralleled Aza resveratrol-chalcone compounds as potential anti-inflammatory agents for the treatment of acute lung injury” (Bioorg Med Chem Lett, 2015)
The source made the active and inactive calls. The calls are words filed in the database; no cut-off is given here.

Assays:
[1] = test system: RAW264.7; test: Anti-inflammatory activity in mouse RAW264.7 cells assessed as inhibition of LPS-induced IL6 production at 10 mM pre-incubated for 10 mins before LPS stimulation for 24 hrs by ELISA method; assay type: functional, cell-based; conditions: in the assay text read “pre-incubated for 30 mins” for “pre-incubated for 10 mins”
Summary of the method: (§1)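 RAW 264.7 macrophages pretreated with compound for 30 min, then stimulated with LPS for 24 h. TNF-α and IL-6 in culture medium measured by ELISA and normalized to total protein. Expressed as percent of LPS group; mean ± SEM of 3 independent experiments.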

[2] = test system: RAW264.7; test: Anti-inflammatory activity in mouse RAW264.7 cells assessed as inhibition of LPS-induced TNFalpha production at 10 mM pre-incubated for 10 mins before LPS stimulation for 24 hrs by ELISA method; assay type: functional, cell-based; conditions: in the assay text read “pre-incubated for 30 mins” for “pre-incubated for 10 mins”; summary of the method: as §1
[3] = test system: RAW264.7; test: Anti-inflammatory activity in mouse RAW264.7 cells assessed as inhibition of LPS-induced IL6 production pre-incubated for 10 mins before LPS stimulation for 24 hrs by ELISA method; assay type: functional, cell-based; conditions: in the assay text read “pre-incubated for 30 mins” for “pre-incubated for 10 mins”
Summary of the method: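 RAW 264.7 macrophages pretreated for 30 min at 1, 2.5, 5 and 10 µM, then given LPS (0.5 µg/mL) for 24 h. IL-6 in medium measured by ELISA, normalized to total protein, and expressed as percent of LPS. Concentration-response used for IC50; 3 independent experiments.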

[4] = Toxicity against human HL7702 cells assessed as reduction in cell survival at 10 uM incubated for 24 hrs by MTT assay; assay type: cell-based; conditions: l02, 24 h
Summary of the method: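 HL-7702 normal hepatic cells treated at 10 µM for 24 h. Viability measured by MTT.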

[5] = test system: RAW264.7; test: Anti-inflammatory activity in mouse RAW264.7 cells assessed as inhibition of LPS-induced IL6 production pre-incubated for 30 mins before LPS stimulation for 24 hrs by ELISA method
[6] = test system: Mus musculus; test: Anti-inflammatory activity in C57BL/6 mouse model of LPS-induced acute lung injury assessed as reduction in serum TNFalpha level at 20 mg/kg for 1 week dosed before LPS instillation for 6 hrs; assay type: functional, organism-based
Summary of the method: (§2)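 LPS-induced ALI in mice. Pretreatment at 20 mg/kg for one week, then intratracheal LPS (5 mg/kg). Animals killed 6 h later. BALF and serum collected and TNF-α measured in each.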

[7] = test system: Mus musculus; test: Anti-inflammatory activity in C57BL/6 mouse model of LPS-induced acute lung injury assessed as reduction in lung CD68-stained macrophages level at 20 mg/kg for 1 week dosed before LPS instillation for 6 hrs by immunohistochemistry method; assay type: functional, organism-based
Summary of the method: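 Lung sections from mice killed 6 h after intratracheal LPS, with or without pretreatment. Macrophages detected by immunohistochemistry for the marker CD68.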

[8] = test system: Mus musculus; test: Anti-inflammatory activity in C57BL/6 mouse model of LPS-induced acute lung injury assessed as reduction in lung wet/dryweight ratio at 20 mg/kg for 1 week dosed before LPS instillation for 6 hrs; assay type: functional, organism-based
Summary of the method: (§3)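 ALI model in mice: one-week pretreatment at 20 mg/kg, then intratracheal LPS instillation (5 mg/kg). After 6 h, animals anaesthetized and killed. Lung wet/dry weight ratio determined. Total cell count and total protein concentration measured in bronchoalveolar lavage fluid.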

[9] = test system: Mus musculus; test: Anti-inflammatory activity in C57BL/6 mouse model of LPS-induced acute lung injury assessed as reduction in protein level in bronchoalveolar lavage fluid at 20 mg/kg for 1 week dosed before LPS instillation for 6 hrs by BCA protein assay; assay type: functional, organism-based; summary of the method: as §3
[10] = test system: Mus musculus; test: Anti-inflammatory activity in C57BL/6 mouse model of LPS-induced acute lung injury assessed as reduction in total cel count at 20 mg/kg for 1 week dosed before LPS instillation for 6 hrs; assay type: functional, organism-based; summary of the method: as §3
[11] = test system: Mus musculus; test: Anti-inflammatory activity in C57BL/6 mouse model of LPS-induced acute lung injury assessed as reduction in TNFalpha level in bronchoalveolar lavage fluid at 20 mg/kg for 1 week dosed before LPS instillation for 6 hrs; assay type: functional, organism-based; summary of the method: as §2
[12] = species: Mus musculus; test: Anti-inflammatory activity in C57BL/6 mouse model of LPS-induced acute lung injury assessed as reduction in lung airspace inflammation […] by hematoxylin and eosin staining method; assay type: functional, organism-based
Summary of the method: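 Lung tissue taken 6 h after tracheal LPS instillation (5 mg/kg) in mice given or not given treatment. Sections stained with hematoxylin and eosin and examined by light microscopy for inflammatory cell infiltration, interstitial edema and alveolar septal thickening.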

[13] = test system: BEAS-2B; test: Anti-inflammatory activity in human BEAS2B cells assessed as LPS-induced IL-1beta mRNA expression incubated for 6 hrs by RT-qPCR method; assay type: functional, cell-based
Summary of the method: (§4)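 Beas-2B cells exposed to LPS (1.0 µg/mL) for 6 h, with or without compound. IL-1β, IL-6, IL-33 and TNF-α mRNA quantified by RT-qPCR. Results expressed as percent of LPS control.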

[14] = test system: BEAS-2B; test: Anti-inflammatory activity in human BEAS2B cells assessed as LPS-induced IL6 mRNA expression incubated for 6 hrs by RT-qPCR method; assay type: functional, cell-based; summary of the method: as §4
[15] = test system: BEAS-2B; test: Anti-inflammatory activity in human BEAS2B cells assessed as LPS-induced IL33 mRNA expression incubated for 6 hrs by RT-qPCR method; assay type: functional, cell-based; summary of the method: as §4
[16] = test system: BEAS-2B; test: Anti-inflammatory activity in human BEAS2B cells assessed as LPS-induced TNFalpha mRNA expression incubated for 6 hrs by RT-qPCR method; assay type: functional, cell-based; summary of the method: as §4

Compound	inhibition [1]	inhibition [2]	other results
COc1ccc(C(=O)/C=C/c2cc(OC)c(OC)c(OC)c2)cc1/N=C/c1ccc(Cl)cc1Cl	Active		
COc1ccc(C(=O)/C=C/c2ccc(Br)cc2)cc1/N=C/c1cccc(OC)c1O	Active	Active	
COc1ccc(C(=O)/C=C/c2cc(OC)c(OC)c(OC)c2)cc1/N=C/c1ccccc1O	Active		inhibition [3]: Dose-dependent effect; Activity [4]: Non-toxic; IC50 [5]: 3.6 µM
COc1ccc(C(=O)/C=C/c2ccccc2Br)cc1/N=C/c1cccc(OC)c1O	Active	Active	
COc1cc(OC)c(/C=C/C(=O)c2ccc(OC)c(/N=C/c3cccc(OC)c3O)c2)c(OC)c1	Active		
COc1ccc(C(=O)/C=C/c2cc(OC)c(OC)c(OC)c2)cc1/N=C/c1ccccc1Br	Active	Active	inhibition [3]: Dose-dependent effect; Activity [4]: Non-toxic; IC50 [5]: 4.8 µM
COc1ccc(C(=O)/C=C/c2cc(OC)c(OC)c(OC)c2)cc1/N=C/c1ccc(O)c(Br)c1	Active	Active	inhibition [3]: Dose-dependent effect; Activity [4]: Non-toxic; IC50 [5]: 3.6 µM
COc1ccc(C(=O)/C=C/c2ccccc2C(F)(F)F)cc1/N=C/c1cccc(OC)c1O	Active	Active	
COc1ccc(C(=O)/C=C/c2cccc(Br)c2)cc1/N=C/c1cccc(OC)c1O	Active	Active	
COc1ccc(C(=O)/C=C/c2ccc(C(F)(F)F)cc2)cc1/N=C/c1cccc(OC)c1O	Active	Active	
COc1ccc(C(=O)/C=C/c2cc(OC)c(OC)c(OC)c2)cc1/N=C/c1cccc(OC)c1O	Active	Active	IC50 [3]: 2.8 µM; inhibition [3]: Dose-dependent effect; Activity [4]: Non-toxic
COc1ccc(Br)c(/C=N/c2cc(C(=O)/C=C/c3cc(OC)c(OC)c(OC)c3)ccc2OC)c1	Active		
COc1ccc(C(=O)/C=C/c2cc(OC)c(OC)c(OC)c2)cc1/N=C/c1cc2c(cc1Br)OCO2	Active		
CCN(CC)c1ccc(/C=N/c2cc(C(=O)/C=C/c3cc(OC)c(OC)c(OC)c3)ccc2OC)c(O)c1	Active		
COc1ccc(C(=O)/C=C/c2cc(OC)c(OC)c(OC)c2)cc1/N=C/c1ccc(O)cc1O	Active		
Oc1ccc(/C=C/c2cc(O)cc(O)c2)cc1	Active	Active	inhibition [6]: Active; inhibition [7]: Active
COc1ccc(C(=O)/C=C/c2ccc(OC)c(OC)c2)cc1/N=C/c1cccc(OC)c1O	Active		
COc1ccccc1/C=C/C(=O)c1ccc(OC)c(/N=C/c2cccc(OC)c2O)c1	Active	Active	
COc1ccc(C(=O)/C=C/c2ccc3ccccc3c2)cc1/N=C/c1cccc(OC)c1O	Active		
COc1ccc(C(=O)/C=C/c2cc(OC)c(OC)c(OC)c2)cc1/N=C/c1cccc(O)c1O	Active	Active	inhibition [3]: Dose-dependent effect; Activity [4]: Non-toxic; inhibition [8]: Active; inhibition [9]: Active; inhibition [10]: Active; inhibition [11]: Active; inhibition [12]: Active; inhibition [6]: Active; inhibition [7]: Active; inhibition [13]: Active; inhibition [14]: Active; inhibition [15]: Active; inhibition [16]: Active; IC50 [5]: 1.8 µM
